In PubChem BioAssay AID504392 (Broad Institute, 2011):
Active and inactive are the calls of the source.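 How the source made its calls: active means fitted curve rising past 10% caspase activation at or below the top valid dose; inactive means activity opposite to the expected rise, or the rest.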

Assay: caspase activation in wild-type MEFs, dose response, counter-screen for Bcl2-A1 inhibitor project, cell-based, wild-type MEF, caspase luminescence, dry powder, set 2 (AID 504392)
Method in brief: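 test system = wild-type mouse embryonic fibroblasts, not A1–BIM primed | buffer or medium = RPMI-1640, 10% FBS | times = 3 h compound at 37 °C, 1 h reagent at RT | signal = luminescence with CaspaseGlo caspase reagent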

Row | SMILES | outcome
1 | Cn1c(=O)c([N+](=O)[O-])c(Nc2ccc(Cl)cc2)c2ccccc21 | inactive
2 | CCSc1c([N+](=O)[O-])c(=O)oc2ccccc12 | inactive
3 | O=c1oc2ccccc2c(Nc2cc(Cl)cc(Cl)c2)c1[N+](=O)[O-] | inactive
4 | CN1C(=O)C(C)(C)N(Cc2ccccc2)c2ccccc21 | inactive
5 | Cn1c(=O)c([N+](=O)[O-])c(-n2cnc3ccccc32)c2ccccc21 | inactive
6 | Cc1ccc(Nc2c([N+](=O)[O-])c(=O)n(C)c3ccccc23)cc1 | inactive
7 | Cc1ccc(Sc2c([N+](=O)[O-])c(=O)oc3ccccc23)cc1 | inactive
8 | Cc1ccc(Nc2c([N+](=O)[O-])c(=O)oc3ccccc23)cc1 | inactive
9 | O=[N+]([O-])c1cnc2ccccc2c1Sc1ccccc1 | inactive
10 | Cn1c(=O)c([N+](=O)[O-])c(Cl)c2ccccc21 | inactive
11 | Cc1ccc(Sc2c([N+](=O)[O-])c(=O)n(C)c3ccccc23)cc1 | inactive
12 | O=c1oc2ccccc2c(N2CCCCC2)c1[N+](=O)[O-] | inactive
13 | Cc1ccc(Sc2c([N+](=O)[O-])cnc3ccccc23)cc1 | inactive
14 | O=C(Oc1cccc(/C=N/Nc2nc(Nc3ccccc3)nc(N3CCOCC3)n2)c1)c1ccco1 | inactive
15 | CCOC(=O)N1CCN(c2c([N+](=O)[O-])c(=O)n(C)c3ccccc23)CC1 | inactive
16 | Cc1ccc(Sc2cc(=O)n(C)c3ccccc23)cc1 | inactive
17 | Cn1c(=O)c([N+](=O)[O-])c(Oc2ccccc2)c2ccccc21 | inactive
18 | O=c1oc2ccccc2c(Cl)c1[N+](=O)[O-] | inactive
19 | CCOCCCNc1c([N+](=O)[O-])c(=O)n(C)c2ccccc12 | inactive
20 | O=c1oc2ccccc2c(Sc2ccccc2)c1[N+](=O)[O-] | inactive
